Calls of active or inactive are those of the source. No cut-off for these calls is given here.
Legend:
[1] = system: Mus musculus; assay: Antinociceptive activity in formalin induced nociceptive mouse model assessed as inhibition of nociceptive behavior at 0.3 mg/kg, ip administered 10 mins prior to formalin induction measured for 15 to 60 mins in presence of adenosine A3 agonist 2Cl-IBMECA; format: functional, organism-based
Method in brief: (§1)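 Mice, randomized, n = 8–10 per group; ip compound or vehicle (10% DMSO in 0.9% NaCl) 10 min before formalin (1.25% in saline, 30 μL) into dorsal hind paw. Lifting, licking, shaking, flinching timed every 5 min for 60 min; phase 1 0–7 min, phase 2 15–60 min; mean ± SEM.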

[2] = system: Mus musculus; assay: Antinociceptive activity in formalin induced nociceptive mouse model assessed as reduction in nociceptive behavior at 0.3 mg/kg, ip administered 10 mins prior to formalin induction measured up to 7 mins in presence of adenosine A3 agonist 2Cl-IBMECA; format: functional, organism-based; method in brief: as §1
[3] = system: Mus musculus; assay: Antinociceptive activity in formalin induced nociceptive mouse model at 1 mg/kg, ip administered 10 mins prior to formalin induction measured up to 60 mins; format: functional, organism-based; method in brief: as §1
[4] = system: Mus musculus; assay: Antinociceptive activity in formalin induced nociceptive mouse model assessed as reduction in late nociceptive behavior at 0.5 mg/kg, ip administered 10 mins prior to formalin induction measured for 15 to 60 mins in presence of adenosine A3 receptor antagonist MRS1334; format: functional, organism-based; method in brief: as §1
[5] = target: T1, Adenosine receptor A3 (Rattus norvegicus, UniProt P28647); assay: Displacement of [3H]NECA from recombinant rat adenosine A3 receptor expressed in CHO cell membranes after 3 hrs by microbeta scintillation counting
T1 sequence (P28647 whole entry): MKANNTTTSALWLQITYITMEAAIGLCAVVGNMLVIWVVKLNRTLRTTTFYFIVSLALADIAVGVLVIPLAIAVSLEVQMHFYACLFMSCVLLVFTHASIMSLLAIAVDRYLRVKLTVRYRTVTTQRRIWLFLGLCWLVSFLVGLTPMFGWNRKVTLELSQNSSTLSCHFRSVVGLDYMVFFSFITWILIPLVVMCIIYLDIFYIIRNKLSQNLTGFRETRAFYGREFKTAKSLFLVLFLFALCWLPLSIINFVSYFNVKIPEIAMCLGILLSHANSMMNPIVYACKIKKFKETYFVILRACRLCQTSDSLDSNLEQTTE
Method in brief: (§2)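 CHO membranes with stable human A1, A2A, A3 or rat A3 (1000g then 100 000g spin, stored -80 °C). Competition: hA1 1 nM [3H]CCPA, nonspecific with 1 mM theophylline; hA2A 10 nM [3H]NECA; hA3 1 nM [3H]HEMADO; rA3 30 nM [3H]NECA; latter three nonspecific with 100 μM R-PIA.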

[6] = target: T2, Adenosine receptor A3 (Homo sapiens, UniProt P0DMS8); assay: Displacement of [3H]HEMADO from recombinant human adenosine […] receptor expressed in CHO cell membranes after 3 hrs by microbeta scintillation counting; method in brief: as §2
T2 sequence (P0DMS8 whole entry): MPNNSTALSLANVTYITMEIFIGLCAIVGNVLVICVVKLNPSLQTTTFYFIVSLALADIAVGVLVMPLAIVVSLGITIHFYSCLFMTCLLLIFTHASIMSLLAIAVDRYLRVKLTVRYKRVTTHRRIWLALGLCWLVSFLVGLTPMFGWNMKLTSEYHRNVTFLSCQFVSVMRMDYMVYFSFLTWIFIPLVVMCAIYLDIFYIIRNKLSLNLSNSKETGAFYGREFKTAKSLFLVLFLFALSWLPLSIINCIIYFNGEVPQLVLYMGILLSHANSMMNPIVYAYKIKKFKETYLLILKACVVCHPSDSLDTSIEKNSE

[7] = target: T3, Adenosine receptor A2a (Homo sapiens, UniProt P29274); assay: Agonist activity at recombinant human adenosine A2A receptor expressed in CHO cell membranes assessed as stimulation of adenylyl cyclase activity by [alpha-32P]ATP assay; format: functional, cell-based
T3 sequence (P29274 whole entry): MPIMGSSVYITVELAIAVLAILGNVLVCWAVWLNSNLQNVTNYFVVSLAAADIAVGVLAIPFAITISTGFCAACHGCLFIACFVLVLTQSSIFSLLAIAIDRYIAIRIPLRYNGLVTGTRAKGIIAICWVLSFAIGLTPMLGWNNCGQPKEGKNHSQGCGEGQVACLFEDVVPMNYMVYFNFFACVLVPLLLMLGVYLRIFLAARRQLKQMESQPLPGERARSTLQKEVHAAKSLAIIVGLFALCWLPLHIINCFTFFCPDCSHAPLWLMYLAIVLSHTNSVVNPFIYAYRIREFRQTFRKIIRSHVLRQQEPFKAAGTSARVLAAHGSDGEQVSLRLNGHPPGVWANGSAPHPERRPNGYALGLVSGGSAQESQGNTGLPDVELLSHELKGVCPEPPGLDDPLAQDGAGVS
Method in brief: (§3)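 hA2A or hA2B in CHO cell membranes (one high-speed spin, pellet in 50 mM Tris/HCl pH 7.4, used immediately); agonist stimulation of adenylyl cyclase gives EC50; partial agonism judged as efficacy against 100 μM NECA as full agonist. Geometric means, 95% confidence intervals, n = 3.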

[8] = target: T4, Adenosine receptor A2b (Homo sapiens) (UniProt P29275); assay: Partial agonist activity at recombinant human adenosine A2B receptor expressed in CHO cell membranes assessed as stimulation of adenylyl cyclase activity by [alpha-32P]ATP assay relative to NECA; format: functional, cell-based; method in brief: as §3
T4 sequence (whole entry): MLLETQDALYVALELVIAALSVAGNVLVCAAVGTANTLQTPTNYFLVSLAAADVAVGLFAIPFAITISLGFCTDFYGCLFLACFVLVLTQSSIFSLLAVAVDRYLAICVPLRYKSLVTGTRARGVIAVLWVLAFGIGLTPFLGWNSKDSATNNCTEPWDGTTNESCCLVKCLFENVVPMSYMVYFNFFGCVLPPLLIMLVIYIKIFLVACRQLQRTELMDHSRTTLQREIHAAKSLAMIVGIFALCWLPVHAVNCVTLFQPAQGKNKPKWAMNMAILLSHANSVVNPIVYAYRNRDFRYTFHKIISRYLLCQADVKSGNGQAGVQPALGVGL

[9] = target: T3, Adenosine receptor A2a; assay: Agonist activity at recombinant human adenosine A2A receptor expressed in CHO cell membranes assessed as stimulation of adenylyl cyclase activity relative to NECA; format: functional, cell-based; method in brief: as §3
[10] = species: Homo sapiens; assay: Selectivity ratio of Ki for recombinant human adenosine A2A receptor expressed in CHO cell membranes to Ki for recombinant human adenosine A1 receptor expressed in CHO cell membranes; format: cell-based; method in brief: as §2
[11] = target: T2, Adenosine receptor A3; assay: Antagonist activity at recombinant human adenosine A3 receptor expressed in CHO cell membranes assessed as reversal of NECA-mediated inhibition of adenylyl cyclase activity after 10 mins by [alpha-32P]ATP assay; format: functional, cell-based
[12] = target: T5, Adenosine receptor A1 (Homo sapiens, UniProt P30542); assay: Displacement of [3H]CCPA from recombinant human adenosine A1 receptor expressed in CHO cell membranes after 3 hrs by microbeta scintillation counting; method in brief: as §2
T5 sequence (P30542 whole entry): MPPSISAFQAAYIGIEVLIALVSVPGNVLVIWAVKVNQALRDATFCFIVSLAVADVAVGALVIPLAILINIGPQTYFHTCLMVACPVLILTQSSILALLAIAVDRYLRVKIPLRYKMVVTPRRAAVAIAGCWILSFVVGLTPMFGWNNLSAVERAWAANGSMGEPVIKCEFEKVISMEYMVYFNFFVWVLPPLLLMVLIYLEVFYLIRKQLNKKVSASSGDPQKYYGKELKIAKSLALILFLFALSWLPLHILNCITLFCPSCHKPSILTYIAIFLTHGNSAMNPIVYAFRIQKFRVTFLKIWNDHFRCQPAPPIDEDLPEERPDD

[13] = target: T5, Adenosine receptor A1; assay: Agonist activity at recombinant human adenosine A1 receptor expressed in CHO cell membranes assessed as inhibition of forskolin-stimulated adenylyl cyclase activity after 10 mins in presence of [alpha-32P]ATP; format: functional, cell-based
Method in brief: (§4)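 hA1 in CHO cell membranes (single high-speed spin, resuspended in 50 mM Tris/HCl pH 7.4, used immediately); agonist inhibition of forskolin-stimulated adenylyl cyclase; efficacy relative to CCPA as reference full agonist (100%). Geometric means with 95% confidence intervals, n = 3.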

[14] = species: Homo sapiens; assay: Selectivity ratio of Ki for recombinant human adenosine A2A receptor expressed in CHO cell membranes to Ki for recombinant human adenosine A3 receptor expressed in CHO cell membranes; format: cell-based; method in brief: as §2
[15] = Selectivity ratio of Ki for recombinant rat adenosine A3 receptor expressed in CHO cell membranes to Ki for recombinant human adenosine A3 receptor expressed in CHO cell membranes; format: cell-based; method in brief: as §2
[16] = target: Adenosine receptors; A1 & A3 (Homo sapiens) (UniProt P30542+P0DMS8); assay: Selectivity ratio of Ki for recombinant human adenosine A3 receptor expressed in CHO cell membranes to Ki for recombinant human adenosine A1 receptor expressed in CHO cell membranes; format: cell-based; method in brief: as §2
[17] = target: T3, Adenosine receptor A2a; assay: Displacement of [3H]NECA from recombinant human adenosine A2A receptor expressed in CHO cell membranes after 3 hrs by microbeta scintillation counting; method in brief: as §2
[18] = target: T6, Adenosine receptor A2b (Homo sapiens, UniProt P29275); assay: Agonist activity at recombinant human adenosine A2B receptor expressed in CHO cell membranes assessed as stimulation of adenylyl cyclase activity by [alpha-32P]ATP assay; format: functional, cell-based; method in brief: as §3
T6 sequence (P29275 whole entry): T4 sequence (whole entry)

[19] = target: T7, Adenosine receptor A1 (Homo sapiens) (UniProt P30542); assay: Agonist activity at recombinant human adenosine A1 receptor expressed in CHO cell membranes assessed as inhibition of forskolin-stimulated adenylyl cyclase activity after 10 mins relative to CCPA; format: functional, cell-based; method in brief: as §4
T7 sequence (whole entry): T5 sequence (P30542 whole entry)

[20] = system: Mus musculus; assay: Antinociceptive activity in formalin induced nociceptive mouse model assessed as reduction in nociceptive behavior at 0.5 mg/kg, ip administered 10 mins prior to formalin induction measured for 15 to 60 mins; format: functional, organism-based; method in brief: as §1
[21] = system: Mus musculus; assay: Antinociceptive activity in formalin induced nociceptive mouse model assessed as reduction in nociceptive behavior at 1 mg/kg, ip administered 10 mins prior to formalin induction measured up to 7 mins in presence of adenosine A3 agonist 2Cl-IBMECA; format: functional, organism-based; method in brief: as §1
[22] = system: Mus musculus; assay: Antinociceptive activity in formalin induced nociceptive mouse model assessed as reduction in nociceptive behavior at 0.5 mg/kg, ip administered 10 mins prior to formalin induction measured up to 7 mins; format: functional, organism-based; method in brief: as §1
[23] = system: Mus musculus; assay: Antinociceptive activity in formalin induced nociceptive mouse model assessed as reduction in nociceptive behavior at 1 mg/kg, ip administered 10 mins prior to formalin induction measured for 15 to 60 mins in presence of adenosine A3 agonist 2Cl-IBMECA; format: functional, organism-based; method in brief: as §1
[24] = target: T7, Adenosine receptor A1 (Homo sapiens); assay: Partial agonist activity at recombinant human adenosine A1 receptor expressed in CHO cell membranes assessed as inhibition of forskolin-stimulated adenylyl cyclase activity after 10 mins in presence of [alpha-32P]ATP relative to CCPA; format: functional, cell-based; method in brief: as §4
[25] = target: T4, Adenosine receptor A2b (Homo sapiens); assay: Agonist activity at recombinant human adenosine A2B receptor expressed in CHO cell membranes assessed as stimulation of adenylyl cyclase activity relative to NECA; format: functional, cell-based; method in brief: as §3

Compound | Ki [5] | Ki [6] | EC50 [7] | Efficacy [9] | EC50 [11] | Ki [12] | EC50 [13] | Ratio Ki [16] | Ki [17] | EC50 [18] | Efficacy [19] | Efficacy [25] | Ratio Ki [10] | Ratio Ki [14] | Ratio Ki [15] | other results
CCn1nnc([C@H]2O[C@@H](n3cnc4c(NC)ncnc43)[C@H](O)[C@@H]2O)n1 | 484 nM | – | – | – | – | – | – | – | – | – | – | – | – | – | – | inhibition [1]: Active; Activity [2]: Active; Activity [3]: Dose-dependent effect; Activity [4]: inactive
O[C@@H]1[C@H](O)[C@@H](CCl)O[C@H]1n1cnc2c(NC3C[C@@H]4CC[C@@H]3C4)ncnc21 (mixture of isomers) | – | – | – | – | – | – | – | – | – | – | – | – | – | – | – | Activity [20]: inactive; Activity [21]: Active; Activity [22]: inactive; Activity [23]: Active
CCn1nnc([C@H]2O[C@@H](n3cnc4c(NCc5cccc(I)c5)ncnc43)C(O)C2O)n1 (single isomer, unassigned) | 6.1 nM | 0.532 nM | 2.87 nM | > 90% | 2.38 nM | 0.768 nM | 27.4 nM | 0.69 | 16.8 nM | 235 nM | – | > 90% | 22 | 32 | 12 | inhibition [24]: 87%

Further molecules by falling Ki [5], results first:

Ki [5] | Ki [6] | EC50 [7] | Efficacy [9] | EC50 [11] | Ki [12] | EC50 [13] | Ratio Ki [16] | Ki [17] | EC50 [18] | Efficacy [19] | Efficacy [25] | Compound | Ratio Ki [10] | Ratio Ki [14] | Ratio Ki [15] | other results
65.2 nM | 0.575 nM | 16.6 nM | > 90% | 3.53 nM | 0.438 nM | 7.73 nM | 1.3 | 112 nM | 637 nM | > 90% | – | CCn1nnc([C@H]2O[C@@H](n3cnc4c(NCC5CC5)ncnc43)[C@H](O)[C@@H]2O)n1 | 256 | 196 | 110 to 114 | Activity [8]: 81%
4.11 nM | 0.393 nM | 4.46 nM | > 90% | 2.07 nM | 0.95 nM | 45.1 nM | 0.4 | 24.5 nM | 408 nM | > 90% | > 90% | CCn1nnc([C@H]2O[C@@H](n3cnc4c(NCc5cccc(Br)c5)ncnc43)C(O)C2O)n1 (single isomer, unassigned) | 25 | 61 | 10 | –

Reference: ChEMBL document CHEMBL4049451, “Exploring the Role of N6-Substituents in Potent Dual Acting 5'-C-Ethyltetrazolyladenosine Derivatives: Synthesis, Binding, Functional Assays, and Antinociceptive Effects in Mice ∇” (J Med Chem, 2017)
